Data as given in PMC11402776 (The Journal of Biological Chemistry, 2024).
Like-named read-outs stand apart in the source and are kept apart here. Blank lines part the entries; values can stand above or below the molecule they belong to.

Experiments:
[1] = test system: glycolytic pathway (HeLa cell lysate); assay: Cell-free glycolysis assay using HeLa cell lysate; type: biochemical, Human
[2] = test system: PKM2; details: activator of PKM2; cited from earlier work
[3] = test system: glycolytic pathway in HeLa cells; assay: Cellular glycolysis in treated HeLa cells; type: cell-based, Human
Method in brief: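 HeLa cells in RPMI-1640 (10% FBS, 37 °C, 5% CO2), with or without an added 5 mM serine for 5 h. In a second arm, cells were serine-deprived overnight and then given fresh medium with or without serine for 5 h. Read-outs: medium glucose and lactate, and HClO4-extracted intracellular glycolytic intermediates, from which Qs and ΔGs were calculated. A cell-free HeLa-lysate glycolysis system was also run with or without 5 mM serine.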

[4] = biological target: cell lysate PK (MGC80-3) (Homo sapiens, UniProt P14618); assay: PK activity assay, MGC80-3 cell lysate; type: biochemical; details: MGC80-3 lysate; with AIM
[5] = biological target: cell lysate PK (SK-HEP-1) (Homo sapiens, UniProt P14618); assay: PK activity assay, SK-HEP-1 cell lysate; type: biochemical; details: read-out: AC50FBP; SK-HEP-1 lysate; Control (without AIM)
[6] = biological target: cell lysate PK (HeLa) (Homo sapiens, UniProt P14618); assay: PK activity assay, HeLa cell lysate; type: biochemical
[7] = biological target: PKM2; details: read-out: dissociation constant with PKM2; cited from earlier work
[8] = biological target: cell lysate PK (RKO) (Homo sapiens, UniProt P14618); assay: PK activity assay, RKO cell lysate; type: biochemical
[9] = test system: cell lysate PK; type: biochemical, Human; details: regulators at cellular concentrations; Fig. 5A
Method in brief: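 Lysates of control and PKM2 knockdown or knockout cells were assayed for PK by the coupled LDH/NADH method at 340 nm, 37 °C, pH 7.4. PEP was set at each line's measured cellular concentration, for example 0.07 mM for control HeLa and 0.21 mM for siPKM2 HeLa. FBP, the amino-acid mix, or both were added at cellular concentrations. Activity without regulators was set to 100%. Three independent experiments in triplicate.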

[10] = biological target: cell lysate PK (A549) (Homo sapiens, UniProt P14618); assay: PK activity assay, A549 cell lysate; type: biochemical
Chain of cell lysate PK (A549) (P14618 2-531): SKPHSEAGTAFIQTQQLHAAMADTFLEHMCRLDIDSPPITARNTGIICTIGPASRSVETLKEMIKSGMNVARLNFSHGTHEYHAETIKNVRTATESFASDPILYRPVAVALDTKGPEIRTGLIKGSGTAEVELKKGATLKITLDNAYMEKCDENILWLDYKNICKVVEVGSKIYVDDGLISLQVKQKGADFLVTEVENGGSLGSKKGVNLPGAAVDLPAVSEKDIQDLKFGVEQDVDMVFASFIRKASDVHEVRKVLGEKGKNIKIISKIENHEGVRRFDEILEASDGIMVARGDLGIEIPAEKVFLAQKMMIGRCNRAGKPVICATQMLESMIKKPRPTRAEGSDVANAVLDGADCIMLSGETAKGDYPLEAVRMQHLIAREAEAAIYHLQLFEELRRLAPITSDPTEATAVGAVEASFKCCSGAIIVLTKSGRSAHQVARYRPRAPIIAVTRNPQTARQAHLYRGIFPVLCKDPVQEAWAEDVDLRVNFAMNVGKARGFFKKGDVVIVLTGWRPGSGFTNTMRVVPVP

Chain of cell lysate PK (HeLa) (P14618 2-531): as above
Chain of cell lysate PK (RKO) (P14618 2-531): as above
Chain of cell lysate PK (SK-HEP-1) (P14618 2-531): as above
Chain of cell lysate PK (MGC80-3) (P14618 2-531): as above

SMILES: Cn1c2cc([S+](C)[O-])sc2c2cnn(Cc3cccc(N)c3)c(=O)c21 (stereo not drawn) [TEPP-46]
- effect on glycolytic rate ([3]; 1 μM TEPP-46): no significant effect

- AC0: concentration of FBP that completely reverses the inhibition of PK by AIM [4]: 349.6 ± 31.2 nM
- EC50 [5]: 0.0289 ± 0.021 µM
- ACMaxFBP (minimum concentration for maximal activation) ([6]; Control (without AIM)): 216.4 ± 52.8 nM
- AC0: concentration of FBP that completely reverses the inhibition of PK by AIM ([6]; with AIM): 585.2 ± 99.0 nM
- ACMaxFBP (minimum concentration for maximal activation) ([6]; with AIM): 2293.7 ± 503.7 nM
- EC50 ([8]; read-out: AC50FBP, Control (without AIM)): 0.0672 ± 0.0324 µM
- EC50 ([8]; read-out: AC50FBP, with AIM): 1.07 ± 0.394 µM
- ACMaxFBP (minimum concentration for maximal activation) ([10]; Control (without AIM)): 279.0 ± 143.1 nM
- EC50 ([10]; read-out: AC50FBP, with AIM): 0.682 ± 0.126 µM
- ACMaxFBP (minimum concentration for maximal activation) ([10]; with AIM): 1258.9 ± 245.4 nM
SMILES: O=C(COP(=O)(O)O)[C@@H](O)[C@H](O)[C@H](O)COP(=O)(O)O [FBP]
- Kd [7]: 0.174 µM
- reversal of the inhibition of PK by AIM [9]: completely reversed the inhibition

SMILES: N[C@@H](Cc1ccccc1)C(=O)O [Phenylalanine, phenylalanine]
- Kd [7]: 507 µM

SMILES: N[C@@H](CS)C(=O)O [cysteine]
- Kd [7]: 5.5 µM

SMILES: NC(=O)C[C@H](N)C(=O)O [asparagine]
- Kd [7]: 11 ± 2 µM

SMILES: N[C@@H](CO)C(=O)O [Serine, serine]
- effect on glycolysis (rate, intermediate concentrations, ΔGs) ([1]; 5 mM serine): did not observe serine exert any significant effect on glycolysis
- Kd [7]: 191 µM
- glucose consumption and lactate generation with or without serine treatment ([3]; 5 mM serine 5 h): comparable
- reversal of the inhibition of PK by AIM [9]: did not significantly reverse the inhibition

SMILES: CC(C)[C@H](N)C(=O)O [Valine, valine]
- Kd [7]: 757 ± 120 µM

SMILES: N[C@@H](CC(=O)O)C(=O)O [aspartate]
- Kd [7]: 35 ± 7 µM
